Test results: ChEMBL document CHEMBL1125881, “Synthesis and hypocholesterolemic activity of 6,7-dihydro-4H-pyrazolo[1,5-a]pyrrolo[3,4-d]pyrimidine-5,8-diones, novel inhibitors of acylCoA:cholesterol O-acyltransferase” (J Med Chem, 1991)
pIC50: −log10 of the molar value. Values joined by “and” are separate entries in the source; they are usually repeats but may differ in a detail not shown here. Identical values can stand only once.

What was measured:
[1] = target: T1, Sterol O-acyltransferase 1 (Rattus norvegicus) (UniProt O70536); assay: Inhibition of Fu5AH Acyl coenzyme A:cholesterol acyltransferase at the concentration of 10 ug/mL
T1 sequence (whole entry): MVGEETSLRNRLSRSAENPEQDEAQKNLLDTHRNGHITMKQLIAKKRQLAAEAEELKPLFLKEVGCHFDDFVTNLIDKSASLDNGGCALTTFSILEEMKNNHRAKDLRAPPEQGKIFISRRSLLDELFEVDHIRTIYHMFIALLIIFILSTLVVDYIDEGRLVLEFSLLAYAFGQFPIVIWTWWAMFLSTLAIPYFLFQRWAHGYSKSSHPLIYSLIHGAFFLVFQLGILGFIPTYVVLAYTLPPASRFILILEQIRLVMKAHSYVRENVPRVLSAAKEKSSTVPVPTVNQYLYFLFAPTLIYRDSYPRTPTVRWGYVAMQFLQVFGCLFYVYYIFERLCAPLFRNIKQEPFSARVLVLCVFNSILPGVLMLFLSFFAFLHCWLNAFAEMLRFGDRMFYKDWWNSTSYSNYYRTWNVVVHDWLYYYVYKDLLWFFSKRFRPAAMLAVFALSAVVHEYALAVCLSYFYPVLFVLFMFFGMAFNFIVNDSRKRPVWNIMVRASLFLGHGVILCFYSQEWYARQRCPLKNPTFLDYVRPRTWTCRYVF

[2] = target: T2, Sterol O-acyltransferase 1 (Rattus norvegicus, UniProt O70536); assay: In vitro inhibition of Fu5AH acyl coenzyme A:cholesterol acyltransferase.
T2 sequence (O70536 whole entry): T1 sequence (whole entry)

Rattus norvegicus [3] = species: Rattus norvegicus; assay: (§1) Percent control of serum cholesterol in cholesterol; type: functional; parameters: concentration or dose not given beside the values
Summary of the method: (§2)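 Male Sprague-Dawley rats (100–110 g), groups of 10, fed synthetic diet with 1% cholesterol; compound mixed into diet to give the stated daily dose (mg/kg) for 7 days. Serum from jugular bleed under anesthesia; VLDL+LDL separated from HDL by PEG-8000 precipitation in glycine buffer pH 9; values expressed as % of cholesterol-fed control; one-way design, LSD comparison.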

Rattus norvegicus [4] = species: Rattus norvegicus; assay: as §1; type: functional; parameters: concentration or dose not given beside the values; summary of the method: as §2; remark: listed apart in the source
Rattus norvegicus [5] = species: Rattus norvegicus; assay: as §1; type: functional; parameters: concentration or dose not given beside the values; summary of the method: as §2; remark: listed apart in the source
Rattus norvegicus [6] = species: Rattus norvegicus; assay: (§3) The compound was tested for % control of serum cholesterol in cholesterol; type: functional; summary of the method: as §2
Rattus norvegicus [7] = species: Rattus norvegicus; assay: as §3; type: functional; summary of the method: as §2; remark: listed apart in the source
Rattus norvegicus [8] = species: Rattus norvegicus; assay: as §3; type: functional; summary of the method: as §2; remark: listed apart in the source
Rattus norvegicus [9] = species: Rattus norvegicus; assay: as §3; type: functional; summary of the method: as §2; remark: listed apart in the source
Rattus norvegicus [10] = species: Rattus norvegicus; assay: as §3; type: functional; summary of the method: as §2; remark: listed apart in the source
Rattus norvegicus [11] = species: Rattus norvegicus; assay: as §3; type: functional; summary of the method: as §2; remark: listed apart in the source

Structure (SMILES): CCOC(=O)CCCn1c2c(c(=O)n3nc(-c4ccccc4)cc13)CN(C1CCCCC1)C2=O
- inhibition [1]: 28%

Structure (SMILES): O=C(Cn1c2c(c(=O)n3nc(-c4ccccc4)cc13)CN(C1CCCCC1)C2=O)c1cccc([N+](=O)[O-])c1
- inhibition [1]: 87%
- pIC50 [2]: 5.56
- Control (Rattus norvegicus [3]): 83%
- Control (Rattus norvegicus [4]): 106%
- Control (Rattus norvegicus [5]): 126%

Structure (SMILES): Cn1c2c(c(=O)n3nc(-c4ccccc4)cc13)CN(C1CCCCC1)C2=O
- inhibition [1]: 13%

Structure (SMILES): O=C(Cn1c2c(c(=O)n3nc(-c4ccccc4)cc13)CN(C1CCCCC1)C2=O)c1ccc2ccccc2c1
- inhibition [1]: 19%

Structure (SMILES): O=C1c2c(c(=O)n3nc(-c4ccccc4)cc3n2Cc2ccccc2)CN1C[C@H]1CC[C@H](O)CC1
- inhibition [1]: 23%
- Control (Rattus norvegicus [3]): 90%
- Control (Rattus norvegicus [4]): 108%
- Control (Rattus norvegicus [5]): 128%

Structure (SMILES): O=C1c2c(c(=O)n3nc(-c4ccccc4)cc3n2Cc2ccccc2)CN1c1ccccc1
- inhibition [1]: 18%

Structure (SMILES): O=C1c2c(c(=O)n3ncc(-c4ccccc4)c3n2Cc2ccccc2)CN1C1CCCCC1
- inhibition [1]: 21%

Structure (SMILES): O=C(Cn1c2c(c(=O)n3nc(-c4ccccc4)cc13)CN(C1CCCCC1)C2=O)c1ccc(F)cc1
- inhibition [1]: 88%
- pIC50 [2]: 5.29
- Control (Rattus norvegicus [3]): 101%
- Control (Rattus norvegicus [4]): 98%
- Control (Rattus norvegicus [5]): 95%

Structure (SMILES): O=C(Cn1c2c(c(=O)n3nc(-c4ccccc4)cc13)CN(C1CCCCCCC1)C2=O)c1ccccc1
- inhibition [1]: 68%
- Control (Rattus norvegicus [3]): 100%
- Control (Rattus norvegicus [4]): 83%
- Control (Rattus norvegicus [5]): 67%

Structure (SMILES): O=C(Cn1c2c(c(=O)n3nc(-c4ccccc4)cc13)CN(C1CC3CCC1C3)C2=O)c1ccccc1 (stereo unspecified)
- inhibition [1]: 83%
- pIC50 [2]: 5.36
- Control (Rattus norvegicus [3]): 90%
- Control (Rattus norvegicus [4]): 75%
- Control (Rattus norvegicus [5]): 63%

Structure (SMILES): O=C1c2c(c(=O)n3nc(-c4ccccc4)cc3n2Cc2ccccc2)CN1Cc1ccccc1
- inhibition [1]: 90%
- pIC50 [2]: 4.98
- Control (Rattus norvegicus [3]): 92%
- Control (Rattus norvegicus [4]): 105%
- Control (Rattus norvegicus [5]): 113%

Structure (SMILES): CC1CCCC(N2Cc3c(n(CC(=O)c4ccccc4)c4cc(-c5ccccc5)nn4c3=O)C2=O)C1C (stereo unspecified)
- inhibition [1]: 79%
- pIC50 [2]: 5.18
- Control (Rattus norvegicus [6]): 109%
- Control (Rattus norvegicus [7]): 83%
- Control (Rattus norvegicus [8]): 62%
- Control (Rattus norvegicus [3]): 122%
- Control (Rattus norvegicus [4]): 89%
- Control (Rattus norvegicus [5]): 59%
- Control (Rattus norvegicus [9]): 105%
- Control (Rattus norvegicus [10]): 86%
- Control (Rattus norvegicus [11]): 70%

Structure (SMILES): CCCCCCCCCCCCCCCCOc1ccc(C(=O)Cn2c3c(c(=O)n4nc(-c5ccccc5)cc24)CN(C2CCCCC2)C3=O)cc1
- inhibition [1]: 2%

Structure (SMILES): O=C1c2c(c(=O)n3nc(-c4ccccc4)cc3n2CS(=O)(=O)c2ccccc2)CN1C1CCCCC1
- inhibition [1]: 31%

Structure (SMILES): O=C1c2c(c(=O)n3nc(-c4ccccc4)cc3n2C/C=C/c2ccccc2)CN1C1CCCCC1
- inhibition [1]: 75%
- pIC50 [2]: 4.81

Structure (SMILES): CCCCCCCC/C=C\CCCCCCCCN1Cc2c(n(CC(=O)c3ccccc3)c3cc(-c4ccccc4)nn3c2=O)C1=O
- inhibition [1]: 1%
- Control (Rattus norvegicus [3]): 86%
- Control (Rattus norvegicus [4]): 76%
- Control (Rattus norvegicus [5]): 69%

Structure (SMILES): CC(c1ccccc1)N1Cc2c(n(CC(=O)c3ccccc3)c3cc(-c4ccccc4)nn3c2=O)C1=O (stereo unspecified)
- inhibition [1]: 30%
- Control (Rattus norvegicus [3]): 92%
- Control (Rattus norvegicus [4]): 91%
- Control (Rattus norvegicus [5]): 90%

Structure (SMILES): COC(=O)Cn1c2c(c(=O)n3nc(-c4ccccc4)cc13)CN(C1CCCCC1)C2=O
- inhibition [1]: 25%
- Control (Rattus norvegicus [3]): 112%
- Control (Rattus norvegicus [4]): 109%
- Control (Rattus norvegicus [5]): 109%

Structure (SMILES): C=CCOc1ccc(-c2cc3n(Cc4ccccc4)c4c(c(=O)n3n2)CN(C2CCCCC2)C4=O)cc1
- inhibition [1]: 65%
- pIC50 [2]: 4.94
- Control (Rattus norvegicus [3]): 95%
- Control (Rattus norvegicus [4]): 94%
- Control (Rattus norvegicus [5]): 98%

Structure (SMILES): O=C1c2c(c(=O)n3nc(-c4ccc(O)cc4)cc3n2Cc2ccccc2)CN1C1CCCCC1
- inhibition [1]: 33%

Structure (SMILES): O=C1c2c(c(=O)n3nc(-c4ccccc4)cc3n2Cc2ccccc2)CN1C1CCCCC1
- inhibition [1]: 88%
- pIC50 [2]: 5.10
- Control (Rattus norvegicus [3]): 97%
- Control (Rattus norvegicus [4]): 104%
- Control (Rattus norvegicus [5]): 110%

Structure (SMILES): O=C(Cn1c2c(c(=O)n3nc(-c4ccccc4)cc13)CN(C1CCCCC1)C2=O)c1ccccc1
- inhibition [1]: 92%
- pIC50 [2]: 5.44
- Control (Rattus norvegicus [6]): 133%
- Control (Rattus norvegicus [7]): 97%
- Control (Rattus norvegicus [8]): 75%
- Control (Rattus norvegicus [3]): 128%
- Control (Rattus norvegicus [4]): 97% and 88%
- Control (Rattus norvegicus [5]): 65%
- Control (Rattus norvegicus [9]): 120%
- Control (Rattus norvegicus [11]): 84%

Structure (SMILES): O=C1c2c(c(=O)n3nc(C4CCCCC4)cc3n2Cc2ccccc2)CN1C1CCCCC1
- inhibition [1]: 12%
- Control (Rattus norvegicus [3]): 111%
- Control (Rattus norvegicus [4]): 109%
- Control (Rattus norvegicus [5]): 106%

Structure (SMILES): CC(C(=O)c1ccccc1)n1c2c(c(=O)n3nc(-c4ccccc4)cc13)CN(C1CCCCC1)C2=O (stereo unspecified)
- inhibition [1]: 55%

Structure (SMILES): CCOc1ccc(-c2cc3n(Cc4ccccc4)c4c(c(=O)n3n2)CN(C2CCCCC2)C4=O)cc1
- inhibition [1]: 75%
- Control (Rattus norvegicus [3]): 93%
- Control (Rattus norvegicus [4]): 110%
- Control (Rattus norvegicus [5]): 122%

Structure (SMILES): CN1Cc2c(n(Cc3ccccc3)c3cc(-c4ccccc4)nn3c2=O)C1=O
- inhibition [1]: 8%

Structure (SMILES): COC(=O)c1ccc(C(=O)Cn2c3c(c(=O)n4nc(-c5ccccc5)cc24)CN(C2CCCCC2)C3=O)cc1
- inhibition [1]: 1%
- Control (Rattus norvegicus [3]): 99%
- Control (Rattus norvegicus [4]): 107%
- Control (Rattus norvegicus [5]): 116%

Structure (SMILES): CCCCCCN1Cc2c(n(CC(=O)c3ccccc3)c3cc(-c4ccccc4)nn3c2=O)C1=O
- inhibition [1]: 75%
- Control (Rattus norvegicus [3]): 98%
- Control (Rattus norvegicus [4]): 89%
- Control (Rattus norvegicus [5]): 86%

Structure (SMILES): CC(C)(C)CC(C)(C)N1Cc2c(n(CC(=O)c3ccccc3)c3cc(-c4ccccc4)nn3c2=O)C1=O
- inhibition [1]: 80%
- pIC50 [2]: 5.05
- Control (Rattus norvegicus [3]): 122%
- Control (Rattus norvegicus [4]): 107%
- Control (Rattus norvegicus [5]): 96%

Structure (SMILES): CCCCCCCCCCCCN1Cc2c(n(CC(=O)c3ccccc3)c3cc(-c4ccccc4)nn3c2=O)C1=O
- inhibition [1]: 39%
- Control (Rattus norvegicus [3]): 92%
- Control (Rattus norvegicus [4]): 91%
- Control (Rattus norvegicus [5]): 85%

Structure (SMILES): O=C(Cn1c2c(c(=O)n3nc(-c4ccccc4)cc13)CN(C1CCCCCCCCCCC1)C2=O)c1ccccc1
- inhibition [1]: 39%
- Control (Rattus norvegicus [3]): 92%
- Control (Rattus norvegicus [4]): 83%
- Control (Rattus norvegicus [5]): 76%

Structure (SMILES): O=C1c2c(c(=O)n3nccc3n2Cc2ccccc2)CN1C1CCCCC1
- inhibition [1]: 25%

Structure (SMILES): COc1ccc(CN2Cc3c(n(CC(=O)c4ccccc4)c4cc(-c5ccccc5)nn4c3=O)C2=O)cc1
- inhibition [1]: 10%

Structure (SMILES): O=C1c2c(c(=O)n3nc(-c4ccccc4)cc3n2CSc2ccccc2)CN1C1CCCCC1
- inhibition [1]: 55%
- pIC50 [2]: 4.64

Structure (SMILES): O=C1c2c(c(=O)n3nc(-c4ccccc4)cc3n2CC(O)c2ccccc2)CN1C1CCCCC1 (stereo unspecified)
- inhibition [1]: 66%

Structure (SMILES): O=C(Cn1c2c(c(=O)n3nc(-c4ccccc4)cc13)CN(Cc1ccccc1)C2=O)c1ccccc1
- inhibition [1]: 70%
- pIC50 [2]: 5.26
- Control (Rattus norvegicus [3]): 100%
- Control (Rattus norvegicus [4]): 100%
- Control (Rattus norvegicus [5]): 101%

Structure (SMILES): O=C1c2c(c(=O)n3nc(-c4ccccc4)cc3n2CC2CCCCC2)CN1C1CCCCC1
- inhibition [1]: 97%
- pIC50 [2]: 5.06
- Control (Rattus norvegicus [3]): 80%
- Control (Rattus norvegicus [4]): 111%
- Control (Rattus norvegicus [5]): 144%

Structure (SMILES): CC(C)CC(C)N1Cc2c(n(CC(=O)c3ccccc3)c3cc(-c4ccccc4)nn3c2=O)C1=O (stereo unspecified)
- inhibition [1]: 85%
- pIC50 [2]: 5.19
- Control (Rattus norvegicus [3]): 89%
- Control (Rattus norvegicus [4]): 72%
- Control (Rattus norvegicus [5]): 57%

Structure (SMILES): COc1ccc(C(=O)Cn2c3c(c(=O)n4nc(-c5ccccc5)cc24)CN(C2CCCCC2)C3=O)cc1
- inhibition [1]: 52%

Structure (SMILES): O=C(CCCn1c2c(c(=O)n3nc(-c4ccccc4)cc13)CN(C1CCCCC1)C2=O)c1ccccc1
- inhibition [1]: 78%
- pIC50 [2]: 4.86

Structure (SMILES): CCCCCCn1c2c(c(=O)n3nc(-c4ccccc4)cc13)CN(C1CCCCC1)C2=O
- inhibition [1]: 48%
